Laboratory results as given in ChEMBL document CHEMBL5365503, “Design and Synthesis of 1,3,5-Triazines or Pyrimidines Containing Dithiocarbamate Moiety as PI3Kα Selective Inhibitors” (ACS Med Chem Lett, 2023).

Tests used:
[1] = target: Phosphatidylinositol 4,5-bisphosphate 3-kinase catalytic subunit alpha isoform (Homo sapiens, UniProt P42336); experiment: Inhibition of N-terminal GST-fused full-length human PI3Kalpha (1 to 1068 residues) expressed in baculovirus expression system using PIP2 as substrate incubated for 1 hr in presence of ATP by ADP-Glo assay
Sequence of Phosphatidylinositol 4,5-bisphosphate 3-kinase catalytic subunit alpha isoform (P42336 whole entry, the tested form may be a part, canonical isoform): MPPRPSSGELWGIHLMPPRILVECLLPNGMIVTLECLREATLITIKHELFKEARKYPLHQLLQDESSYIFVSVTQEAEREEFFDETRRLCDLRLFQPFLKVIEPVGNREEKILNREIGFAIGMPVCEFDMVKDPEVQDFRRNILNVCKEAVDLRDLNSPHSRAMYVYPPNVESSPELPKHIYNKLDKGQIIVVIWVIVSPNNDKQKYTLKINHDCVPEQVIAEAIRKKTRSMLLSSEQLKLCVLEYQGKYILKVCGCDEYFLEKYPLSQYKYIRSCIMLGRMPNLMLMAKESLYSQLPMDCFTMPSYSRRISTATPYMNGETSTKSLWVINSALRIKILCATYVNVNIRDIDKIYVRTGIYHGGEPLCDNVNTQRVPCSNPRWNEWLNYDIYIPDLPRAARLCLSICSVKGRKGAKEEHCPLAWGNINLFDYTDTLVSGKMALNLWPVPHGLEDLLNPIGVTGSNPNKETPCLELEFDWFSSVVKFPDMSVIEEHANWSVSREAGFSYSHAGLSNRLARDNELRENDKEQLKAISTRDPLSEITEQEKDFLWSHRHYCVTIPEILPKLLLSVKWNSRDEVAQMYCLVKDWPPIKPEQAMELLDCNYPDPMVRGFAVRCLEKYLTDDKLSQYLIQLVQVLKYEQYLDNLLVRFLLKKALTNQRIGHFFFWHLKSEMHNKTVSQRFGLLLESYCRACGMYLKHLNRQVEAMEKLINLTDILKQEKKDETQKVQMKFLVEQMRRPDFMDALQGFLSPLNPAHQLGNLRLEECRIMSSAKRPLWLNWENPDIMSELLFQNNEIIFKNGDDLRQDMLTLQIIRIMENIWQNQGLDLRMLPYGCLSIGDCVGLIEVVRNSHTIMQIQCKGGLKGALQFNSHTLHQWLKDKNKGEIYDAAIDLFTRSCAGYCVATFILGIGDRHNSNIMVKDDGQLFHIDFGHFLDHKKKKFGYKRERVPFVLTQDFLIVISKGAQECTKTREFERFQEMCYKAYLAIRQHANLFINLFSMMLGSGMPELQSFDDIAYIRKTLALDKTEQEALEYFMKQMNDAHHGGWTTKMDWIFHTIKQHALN

U-87 MG [2] = experiment: Antiproliferative activity against human U-87 MG cells assessed as inhibition of cell proliferation incubated for 96 hrs by MTT assay; format: functional, cell-based, U-87MG ATCC
HCT-116 = experiment: Antiproliferative activity against human HCT-116 cells assessed as inhibition of cell proliferation incubated for 96 hrs by MTT assay; format: functional, cell-based; settings: HCT-116, 96 h
[3] = Toxicity in BALB/c mouse xenografted with human U-87 MG cells assessed as body weight loss at 40 mg/kg/day, ip for 16 days; format: organism-based; settings: in vivo, 384 h, time 16 day
Outline: (§1)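 U87-MG xenograft mice treated once tumours averaged ~100 mm³. Dosing was 40 mg/kg/day intraperitoneally, once daily for 16 days. Tumour volume and body weight of each mouse were recorded on days 1, 4, 8, 11, 15 and 17.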

[4] = Metabolic stability in rat liver microsomes assessed as compound remaining […] measured upto 60 mins by LC-MS/MS analysis; format: ADME, Microsome; settings: read-out: Stability
[5] = Toxicity in BALB/c mouse xenografted with human U-87 MG cells assessed as drug tolerance at 40 mg/kg/day, ip for 16 days; format: organism-based; settings: in vivo, 384 h, time 16 day; outline: as §1
[6] = Metabolic stability in rat liver microsomes assessed as compound remaining […] measured upto 60 mins in presence of NADPH by LC-MS/MS analysis; format: ADME, Microsome; settings: read-out: Stability
[7] = Toxicity in BALB/c mouse xenografted with human U-87 MG cells assessed as animal mortality at 40 mg/kg/day, ip for 16 days; format: organism-based; settings: in vivo, 384 h, time 16 day; outline: as §1
[8] = Metabolic stability in rat liver assessed as intrinsic clearance […] measured upto 60 mins in presence of NADPH by LC-MS/MS analysis; format: ADME; settings: read-out: CLH
[9] = Metabolic stability in rat liver microsomes assessed as intrinsic clearance […] measured upto 60 mins in presence of NADPH by LC-MS/MS analysis; format: ADME, Microsome; settings: read-out: CLH
U-87 MG [10] = experiment: Antitumor activity against human U-87 MG cells xenografted in BALB/c mouse assessed as tumor growth inhibition at 40 mg/kg/day, ip for 16 days relative to control; format: functional, U-87MG ATCC; settings: 384 h, time 16 day, read-out: TGI
Outline: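 U87-MG xenografts in mice; dosing began once mean tumor volume reached about 100 mm³. Given 40 mg/kg/day intraperitoneally, once daily for 16 days.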

[11] = Metabolic stability in rat liver microsomes assessed as half life […] measured upto 60 mins in presence of NADPH by LC-MS/MS analysis; format: ADME, Microsome
[12] = target: T1, Phosphatidylinositol 4,5-bisphosphate 3-kinase catalytic subunit delta isoform (Homo sapiens, UniProt O00329); experiment: Inhibition of N-terminal 6xHis-tagged recombinant full-length human PI3Kdelta expressed in baculovirus infected Sf21 insect cells by ADP-Glo assay
T1 sequence (O00329 whole entry): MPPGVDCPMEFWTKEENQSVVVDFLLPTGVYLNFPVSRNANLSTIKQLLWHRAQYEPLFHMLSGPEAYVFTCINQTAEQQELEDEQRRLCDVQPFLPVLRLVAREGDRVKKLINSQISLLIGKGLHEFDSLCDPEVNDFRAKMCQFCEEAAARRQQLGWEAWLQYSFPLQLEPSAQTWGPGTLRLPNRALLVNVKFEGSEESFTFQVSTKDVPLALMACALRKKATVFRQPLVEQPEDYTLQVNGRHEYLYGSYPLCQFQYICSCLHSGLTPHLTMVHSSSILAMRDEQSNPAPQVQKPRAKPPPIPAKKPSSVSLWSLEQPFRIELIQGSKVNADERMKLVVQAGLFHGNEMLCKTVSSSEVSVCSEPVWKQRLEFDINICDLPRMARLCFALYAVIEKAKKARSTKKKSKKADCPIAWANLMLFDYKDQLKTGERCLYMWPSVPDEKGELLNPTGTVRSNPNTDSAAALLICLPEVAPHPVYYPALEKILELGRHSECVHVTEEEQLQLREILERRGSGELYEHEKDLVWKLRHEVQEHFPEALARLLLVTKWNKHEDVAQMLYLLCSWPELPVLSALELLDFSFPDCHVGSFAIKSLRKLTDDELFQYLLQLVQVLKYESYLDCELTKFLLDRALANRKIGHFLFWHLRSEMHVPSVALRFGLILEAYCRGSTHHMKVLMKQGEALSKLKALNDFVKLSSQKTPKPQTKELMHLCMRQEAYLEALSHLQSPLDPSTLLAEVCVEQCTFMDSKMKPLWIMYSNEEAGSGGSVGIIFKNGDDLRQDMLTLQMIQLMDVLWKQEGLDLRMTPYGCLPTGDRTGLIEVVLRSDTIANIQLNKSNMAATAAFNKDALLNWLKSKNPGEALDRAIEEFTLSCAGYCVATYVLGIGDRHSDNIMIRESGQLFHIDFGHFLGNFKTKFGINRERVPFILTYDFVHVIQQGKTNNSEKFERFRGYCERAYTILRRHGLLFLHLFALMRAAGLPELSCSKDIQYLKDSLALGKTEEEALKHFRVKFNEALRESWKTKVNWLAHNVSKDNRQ

[13] = target: Phosphatidylinositol 4,5-bisphosphate 3-kinase catalytic subunit beta isoform (Homo sapiens, UniProt P42338); experiment: Inhibition of N-terminal 6xHis-tagged recombinant, full length human PI3Kbeta by ADP-Glo assay
Sequence of Phosphatidylinositol 4,5-bisphosphate 3-kinase catalytic subunit beta isoform (P42338 whole entry, canonical isoform): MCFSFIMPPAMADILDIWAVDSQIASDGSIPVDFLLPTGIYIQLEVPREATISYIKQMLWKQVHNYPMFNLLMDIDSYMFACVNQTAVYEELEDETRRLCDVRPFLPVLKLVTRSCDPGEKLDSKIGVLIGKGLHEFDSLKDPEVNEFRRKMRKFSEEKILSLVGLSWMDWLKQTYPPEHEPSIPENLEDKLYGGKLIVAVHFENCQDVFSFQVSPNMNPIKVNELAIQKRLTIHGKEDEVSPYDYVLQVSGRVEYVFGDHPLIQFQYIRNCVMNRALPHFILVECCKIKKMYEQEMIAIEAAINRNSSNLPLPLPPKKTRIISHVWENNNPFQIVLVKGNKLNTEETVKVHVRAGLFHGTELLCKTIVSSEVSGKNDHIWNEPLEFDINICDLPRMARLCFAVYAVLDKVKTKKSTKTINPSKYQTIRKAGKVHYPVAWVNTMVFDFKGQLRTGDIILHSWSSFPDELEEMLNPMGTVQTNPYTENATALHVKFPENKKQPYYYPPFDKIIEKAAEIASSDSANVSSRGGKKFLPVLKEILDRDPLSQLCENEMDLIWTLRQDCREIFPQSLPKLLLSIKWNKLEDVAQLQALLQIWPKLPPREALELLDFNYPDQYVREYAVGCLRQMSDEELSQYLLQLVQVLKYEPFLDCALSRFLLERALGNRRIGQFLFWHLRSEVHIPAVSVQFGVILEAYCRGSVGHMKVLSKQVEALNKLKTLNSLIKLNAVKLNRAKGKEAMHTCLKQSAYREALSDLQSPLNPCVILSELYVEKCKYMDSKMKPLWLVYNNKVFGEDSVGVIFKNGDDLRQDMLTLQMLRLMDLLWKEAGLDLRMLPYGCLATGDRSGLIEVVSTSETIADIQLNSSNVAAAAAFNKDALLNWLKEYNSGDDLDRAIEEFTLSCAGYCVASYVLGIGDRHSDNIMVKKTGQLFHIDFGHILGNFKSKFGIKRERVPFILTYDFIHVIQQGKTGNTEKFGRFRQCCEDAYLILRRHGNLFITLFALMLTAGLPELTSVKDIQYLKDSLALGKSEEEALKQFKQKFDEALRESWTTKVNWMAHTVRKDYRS

[14] = target: Phosphatidylinositol 4,5-bisphosphate 3-kinase catalytic subunit gamma isoform (Homo sapiens, UniProt P48736); experiment: Inhibition of human PI3Kgamma expressed in baculovirus infected Sf21 insect cells by ADP-Glo assay
Sequence of Phosphatidylinositol 4,5-bisphosphate 3-kinase catalytic subunit gamma isoform (P48736 whole entry, canonical isoform): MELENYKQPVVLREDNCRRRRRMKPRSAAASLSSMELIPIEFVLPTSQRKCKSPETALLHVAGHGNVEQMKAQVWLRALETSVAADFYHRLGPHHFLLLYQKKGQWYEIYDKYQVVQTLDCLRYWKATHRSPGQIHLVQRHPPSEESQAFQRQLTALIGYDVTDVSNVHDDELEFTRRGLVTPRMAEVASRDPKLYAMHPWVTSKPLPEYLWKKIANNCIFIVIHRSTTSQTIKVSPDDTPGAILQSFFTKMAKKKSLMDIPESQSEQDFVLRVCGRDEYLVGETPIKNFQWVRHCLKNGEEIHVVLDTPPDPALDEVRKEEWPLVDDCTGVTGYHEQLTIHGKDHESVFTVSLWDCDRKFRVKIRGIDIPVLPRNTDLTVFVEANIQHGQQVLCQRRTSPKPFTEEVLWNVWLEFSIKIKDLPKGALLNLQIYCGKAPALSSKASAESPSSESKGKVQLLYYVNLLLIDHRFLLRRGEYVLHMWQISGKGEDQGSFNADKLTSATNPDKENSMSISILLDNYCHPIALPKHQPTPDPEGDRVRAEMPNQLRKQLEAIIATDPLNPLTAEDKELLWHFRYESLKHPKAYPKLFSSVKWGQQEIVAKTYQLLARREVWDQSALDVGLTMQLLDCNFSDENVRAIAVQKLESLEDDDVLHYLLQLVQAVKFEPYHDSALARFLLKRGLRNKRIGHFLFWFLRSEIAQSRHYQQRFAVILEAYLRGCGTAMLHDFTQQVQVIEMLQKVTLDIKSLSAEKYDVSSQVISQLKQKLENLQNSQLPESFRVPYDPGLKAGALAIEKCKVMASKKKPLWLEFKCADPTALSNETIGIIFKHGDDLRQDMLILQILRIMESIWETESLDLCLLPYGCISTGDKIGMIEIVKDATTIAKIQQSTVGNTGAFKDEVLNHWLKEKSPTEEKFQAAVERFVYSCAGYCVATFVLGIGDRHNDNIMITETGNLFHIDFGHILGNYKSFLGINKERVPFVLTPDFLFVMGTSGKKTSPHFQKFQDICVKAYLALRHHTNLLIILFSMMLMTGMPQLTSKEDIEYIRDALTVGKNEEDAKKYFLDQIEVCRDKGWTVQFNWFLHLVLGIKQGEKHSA

## COCCSC(=S)N1CCN(c2nc(N3CCOCC3)nc(-n3c(C(F)F)nc4c(OC)cccc43)n2)CC1
[1]
  IC50: 21 nM

## COc1cccc2c1nc(C(F)F)n2-c1nc(N2CCOCC2)nc(N2CCN(C(=S)SCC(=O)N3CCOCC3)CC2)n1
U-87 MG [2]
  IC50: 600 nM
HCT-116
  IC50: 1110 nM
[1]
  IC50: 0.7 nM

## FC(F)c1nc2ccccc2n1-c1nc(N2CCOCC2)nc(N2CCOCC2)n1 [ZSTK-474]
U-87 MG [2]
  IC50: 130 nM
[3]
  Activity: Non-Toxic
[4]
  remaining at 1 h: 100%
[5]
  Activity: Non-Toxic
HCT-116
  IC50: 710 nM
[6]
  remaining at 1 h: 19.6%
[7]
  Activity: Non-Toxic
[8]
  CLint scaled: 97 mL/min/kg
[9]
  microsomal CLint: 54 µL/min/mg
U-87 MG [10]
  inhibition in vivo at 40 mg/kg/day: 72%
[11]
  half-life: 25.7 min

## COc1cccc2c1nc(C(F)F)n2-c1nc(N2CCOCC2)cc(N2CCN(C(=S)SCCN3CCOCC3)CC2)n1
[1]
  IC50: 81 nM

## COc1cccc2c1nc(C(F)F)n2-c1nc(N2CCOCC2)nc(N2CCN(C(=S)SCC(=O)N3CCN(S(C)(=O)=O)CC3)CC2)n1
[12]
  IC50: > 50 nM
U-87 MG [2]
  IC50: 1250 nM
[3]
  Activity: Non-Toxic
[4]
  remaining at 1 h: 68.2%
[13]
  IC50: > 50 nM
[5]
  Activity: Non-Toxic
HCT-116
  IC50: 830 nM
[6]
  remaining at 1 h: 11.2%
[7]
  Activity: Non-Toxic
[14]
  IC50: 42 nM
[8]
  CLint scaled: 116 mL/min/kg
[1]
  IC50: 1.2 nM
[9]
  microsomal CLint: 64 µL/min/mg
U-87 MG [10]
  inhibition in vivo at 40 mg/kg/day: 42%
[11]
  half-life: 21.5 min

## COc1cccc2c1nc(C(F)F)n2-c1nc(N2CCOCC2)cc(N2CCN(C(=S)SCC(N)=O)CC2)n1
[1]
  IC50: 2.5 nM

## COc1cccc2c1nc(C(F)F)n2-c1nc(N2CCOCC2)nc(N2CCN(C(=S)SCC(=O)NC3CCCC3)CC2)n1
[1]
  IC50: 2.8 nM

## COc1cccc2c1nc(C(F)F)n2-c1nc(N2CCOCC2)cc(N2CCN(C(=S)SCC(=O)NC3CC3)CC2)n1
[1]
  IC50: 2.7 nM

## COc1cccc2c1nc(C(F)F)n2-c1nc(N2CCOCC2)nc(N2CCN(C(=S)SCCN3CCCCC3)CC2)n1
[1]
  IC50: 42 nM

## COc1cccc2c1nc(C(F)F)n2-c1nc(N2CCOCC2)nc(N2CCN(C(=S)SCC(=O)N3CCN(C)CC3)CC2)n1
U-87 MG [2]
  IC50: 1670 nM
HCT-116
  IC50: 980 nM
[1]
  IC50: 1.4 nM

## COCCSC(=S)N1CCN(c2cc(N3CCOCC3)nc(-n3c(C(F)F)nc4c(OC)cccc43)n2)CC1
[1]
  IC50: 17 nM

## COc1cccc2c1nc(C(F)F)n2-c1nc(N2CCOCC2)cc(N2CCN(C(=S)SCC(=O)NC3CCCCC3)CC2)n1
[1]
  IC50: 12 nM

## CCN(CC)C(=O)CSC(=S)N1CCN(c2cc(N3CCOCC3)nc(-n3c(C(F)F)nc4c(OC)cccc43)n2)CC1
[1]
  IC50: 1.3 nM

## COc1cccc2c1nc(C(F)F)n2-c1nc(N2CCOCC2)cc(N2CCN(C(=S)SCC(=O)NC3CCCC3)CC2)n1
[1]
  IC50: 34 nM

## COc1cccc2c1nc(C(F)F)n2-c1nc(N2CCOCC2)cc(N2CCN(C(=S)SCC(=O)NC3CCC3)CC2)n1
[1]
  IC50: 3.3 nM

## COc1cccc2c1nc(C(F)F)n2-c1nc(N2CCOCC2)nc(N2CCN(C(=S)SCC(=O)N(C)C)CC2)n1
U-87 MG [2]
  IC50: 1100 nM
HCT-116
  IC50: 2780 nM
[1]
  IC50: 0.8 nM

## COc1cccc2c1nc(C(F)F)n2-c1nc(N2CCOCC2)cc(N2CCN(C(=S)SCC(=O)N3CCOCC3)CC2)n1
[12]
  IC50: > 50 nM
U-87 MG [2]
  IC50: 1220 nM
[13]
  IC50: > 50 nM
HCT-116
  IC50: 1530 nM
[14]
  IC50: 35 nM
[1]
  IC50: 1.2 nM

## COc1cccc2c1nc(C(F)F)n2-c1nc(N2CCOCC2)cc(N2CCN(C(=S)SCCN(C)C)CC2)n1
[1]
  IC50: 34 nM

## COc1cccc2c1nc(C(F)F)n2-c1nc(N2CCOCC2)cc(N2CCN(C(=S)SCCN3CCN(C)CC3)CC2)n1
[1]
  IC50: 120 nM

## COc1cccc2c1nc(C(F)F)n2-c1nc(N2CCOCC2)nc(N2CCN(C(=S)SCCN(C)C)CC2)n1
[1]
  IC50: 63 nM

## COc1cccc2c1nc(C(F)F)n2-c1nc(N2CCOCC2)nc(N2CCN(C(=S)SCCN3CCCC3)CC2)n1
[1]
  IC50: 20 nM

## COc1cccc2c1nc(C(F)F)n2-c1nc(N2CCOCC2)cc(N2CCN(C(=S)SCC(=O)N3CCCC3)CC2)n1
U-87 MG [2]
  IC50: 1990 nM
HCT-116
  IC50: 1230 nM
[1]
  IC50: 1.4 nM

## COc1cccc2c1nc(C(F)F)n2-c1nc(N2CCOCC2)nc(N2CCN(C(=S)SCCN3CCN(C)CC3)CC2)n1
[1]
  IC50: 9.1 nM

## COc1cccc2c1nc(C(F)F)n2-c1nc(N2CCOCC2)nc(N2CCN(C(=S)SCCN3CCOCC3)CC2)n1
[1]
  IC50: 29 nM

## CCN(CC)C(=O)CSC(=S)N1CCN(c2nc(N3CCOCC3)nc(-n3c(C(F)F)nc4c(OC)cccc43)n2)CC1
[1]
  IC50: 1.1 nM

## COc1cccc2c1nc(C(F)F)n2-c1nc(N2CCOCC2)nc(N2CCN(C(=S)SCC(=O)NC3CCCCC3)CC2)n1
[1]
  IC50: 5.1 nM

## COc1cccc2c1nc(C(F)F)n2-c1nc(N2CCOCC2)nc(N2CCN(C(=S)SCC(=O)NC3CCC3)CC2)n1
[1]
  IC50: 1.6 nM

## CCN(CC)CCSC(=S)N1CCN(c2nc(N3CCOCC3)nc(-n3c(C(F)F)nc4c(OC)cccc43)n2)CC1
[1]
  IC50: 38 nM

## COc1cccc2c1nc(C(F)F)n2-c1nc(N2CCOCC2)cc(N2CCN(C(=S)SCC(=O)N(C)C)CC2)n1
[12]
  IC50: > 50 nM
U-87 MG [2]
  IC50: 2040 nM
[13]
  IC50: > 50 nM
HCT-116
  IC50: 2200 nM
[14]
  IC50: 33 nM
[1]
  IC50: 1.8 nM

## COc1cccc2c1nc(C(F)F)n2-c1nc(N2CCOCC2)nc(N2CCN(C(=S)SCC(=O)N3CCN(C4CCCC4)CC3)CC2)n1
[1]
  IC50: 2.5 nM

## COc1cccc2c1nc(C(F)F)n2-c1nc(N2CCOCC2)nc(N2CCN(C(=S)SCC(N)=O)CC2)n1
[1]
  IC50: 1.6 nM

## COc1cccc2c1nc(C(F)F)n2-c1nc(N2CCOCC2)nc(N2CCN(C(=S)SCC(=O)NC3CC3)CC2)n1
[1]
  IC50: 1.4 nM

## COc1cccc2c1nc(C(F)F)n2-c1nc(N2CCOCC2)nc(N2CCN(C(=S)SCC(=O)N3CCCC3)CC2)n1
[1]
  IC50: 0.9 nM
